Data from ChEMBL document CHEMBL1139521, “Synthetic iminosugar derivatives as new potential immunosuppressive agents” (J Med Chem, 2005).
pIC50: −log10 of the molar value.

Key:
Format in all cases: functional
Mus musculus [1] = species on record: Mus musculus; assay: Effect on level of IFN-gamma secretion splenocytes in mice following treatment with 25 uM compound done for 72 hr at 37 degree C
How it was run: (§1)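 Mouse spleen cells stimulated with concanavalin A in the presence of 25 µM test agent (acetate form) at 37 °C, 5% CO2 for 72 h. Cytokine levels (IL-4 or IFN-γ) in the culture supernatant measured by mouse ELISA kit. Reduction expressed relative to control. Means ± SEM of at least three independent experiments.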

Mus musculus [2] = species on record: Mus musculus; assay: Effect on level of IL-4 secretion in mice splenocytes following treatment with 25 uM compound done for 72 hr at 37 degree C; how it was run: as §1
[3] = Inhibitory concentration against proliferation of mouse splenocytes was determined by measuring mitochondrial dehydrogenase activity using MTT assay
How it was run: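 Mouse splenocyte proliferation measured by a 72 h MTT assay, with mitochondrial dehydrogenase activity of surviving cells as read-out. Test agents were in acetate form. Cyclosporin A was included as a comparator. IC50 taken as the concentration giving 50% inhibition.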

Row | SMILES | Reduction (Mus musculus [1]) [%] | Reduction (Mus musculus [2]) [%] | pIC50 [3]
1 | OC[C@H]1N[C@H](CO)[C@H](O)C(O)[C@H]1O (stereo not given in full) | 75.89 | 69.2 | 3.28
2 | OC[C@@H]1N[C@@H](CO)[C@H](O)C(O)[C@H]1O (stereo not given in full) | 51.6 | 84.6 | 3.57
3 | O=C(O)[C@H]1N[C@H](CO)[C@H](O)[C@H](O)[C@H]1O | 31.2 | 30.8 | 3.47
4 | O=C(O)[C@H]1N[C@@H](CO)[C@H](O)[C@H](O)[C@H]1O | 24.2 | 92.3 | 3.46
5 | OC[C@@H]1N[C@H](CO)[C@H](O)[C@@H](O)[C@H]1O | 86.2 | 92.3 | 3.48
